The target in series [1] is CYP2C9 (Homo sapiens, UniProt P11712). Put plainly: Inhibition of CYP2C9 in human liver microsomes at 0.4 uM. The series is classed as ADME, Microsome. For orientation: Liver microsomes are vesicles of endoplasmic reticulum, rich in cytochrome P450 enzymes.
Series [2] concerns the target T1, CYP1A2 (Homo sapiens, UniProt P05177).
T1 sequence (P05177 whole entry): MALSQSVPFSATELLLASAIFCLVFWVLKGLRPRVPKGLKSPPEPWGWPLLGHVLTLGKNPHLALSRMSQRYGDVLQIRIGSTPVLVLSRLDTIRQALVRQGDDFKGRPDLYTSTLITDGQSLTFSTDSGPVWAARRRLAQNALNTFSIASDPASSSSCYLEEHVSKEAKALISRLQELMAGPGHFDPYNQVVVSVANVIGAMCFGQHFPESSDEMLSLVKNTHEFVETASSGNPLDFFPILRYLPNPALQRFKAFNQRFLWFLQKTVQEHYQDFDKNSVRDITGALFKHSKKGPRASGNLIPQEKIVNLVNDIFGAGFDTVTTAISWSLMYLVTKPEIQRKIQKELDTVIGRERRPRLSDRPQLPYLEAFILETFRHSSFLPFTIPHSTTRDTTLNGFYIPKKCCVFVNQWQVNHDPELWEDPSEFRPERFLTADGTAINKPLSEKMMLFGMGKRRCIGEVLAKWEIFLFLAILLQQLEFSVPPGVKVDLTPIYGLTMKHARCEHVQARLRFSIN
Put plainly: Inhibition of CYP1A2 in human liver microsomes at 0.4 uM. In kind it is ADME, Microsome.

Series [3] has as its target CYP2C19 (Homo sapiens, UniProt P33261). As to the kind of experiment: Inhibition of CYP2C19 in human liver microsomes at 0.4 uM. The series is classed as ADME, Microsome.
Series [4] concerns the target CYP2D6 (Homo sapiens, UniProt P10635). As to the kind of experiment: Inhibition of CYP2D6 in human liver microsomes at 0.4 uM. In kind it is ADME, Microsome.
Series [5] has as its target T2, Cytochrome P450 26A1 (Homo sapiens, UniProt O43174).
T2 sequence (O43174 whole entry): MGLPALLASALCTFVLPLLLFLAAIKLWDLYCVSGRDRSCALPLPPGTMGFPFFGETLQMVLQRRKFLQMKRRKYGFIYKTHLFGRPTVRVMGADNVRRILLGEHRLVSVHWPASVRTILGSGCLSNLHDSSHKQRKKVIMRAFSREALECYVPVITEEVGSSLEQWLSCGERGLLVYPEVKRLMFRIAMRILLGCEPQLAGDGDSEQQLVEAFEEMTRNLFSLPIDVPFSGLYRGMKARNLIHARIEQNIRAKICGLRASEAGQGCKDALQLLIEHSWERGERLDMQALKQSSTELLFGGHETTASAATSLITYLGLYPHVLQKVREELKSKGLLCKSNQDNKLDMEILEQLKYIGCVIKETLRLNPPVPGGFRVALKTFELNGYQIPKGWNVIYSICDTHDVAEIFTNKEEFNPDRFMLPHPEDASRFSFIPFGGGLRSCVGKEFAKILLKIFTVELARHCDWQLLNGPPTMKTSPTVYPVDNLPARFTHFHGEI
As to the kind of experiment: Inhibition of CYP26A1 in human MCF7 cell microsomes using [3H]ATRA after 1 hr by scintillation counting. More on the design: species or system Microsome. The gist of the method: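 Cell-free assay on MCF7 CYP26A1 microsomes with [11,12-3H]all-trans-retinoic acid as substrate. IC50 taken from the best fit of a four-point dose-response curve.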

Series [6] deals with SH-SY5Y. As to the kind of experiment: Induction of CYP26A1 mRNA expression in human SH-SY5Y cells at 1 uM after 72 hrs by RT-PCR analysis in presence of 0.1 uM of all-trans retinoic acid. In kind it is functional. The gist of the method:
(§1)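 SH-SY5Y cells exposed 72 h to test agent at 1 μM alone or with 0.1 μM ATRA. Total RNA extracted, reverse transcribed, and quantified by real-time PCR with TaqMan probes for CYP26A1 and β-actin. CYP26A1 was normalized to β-actin and reported as fold increase over cells given ATRA alone.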

Series [7] deals with CYP3A4 (Homo sapiens, UniProt P08684). Put plainly: Inhibition of CYP3A4 in human liver microsomes at 0.4 uM. In kind it is ADME, Microsome.
The target in series [8] is Cytochrome P450 2C9 (Homo sapiens, UniProt P11712). Put plainly: Inhibition of CYP2C9 in human liver microsomes. In kind it is ADME, Microsome.
Series [9] has as its system Salmonella typhimurium. As to the kind of experiment: Mutagenic activity in Salmonella Typhimurium TA100 by Ames test in presence of S9 mixture. Particulars: salmonella enterica subsp. enterica serovar typhimurium. The series is classed as toxicity, organism-based. The gist of the method: (§2)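 Ames screen with Salmonella typhimurium strains TA98 and TA100, run with and without S-9 mix.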
On the technique in general: The Ames test uses bacterial strains that need an amino acid and regain growth without it when mutated back.

Series [10] concerns Salmonella typhimurium. As to the kind of experiment: Mutagenic activity in Salmonella Typhimurium TA98 by Ames test in presence of S9 mixture. The series is classed as toxicity, organism-based. The settings on record: salmonella enterica subsp. enterica serovar typhimurium. The gist of the method:
as §2

In series [11] the target is T3, Cytochrome P450 1A2 (Homo sapiens, UniProt P05177).
T3 sequence (P05177 whole entry): T1 sequence (P05177 whole entry)
As to the kind of experiment: Inhibition of CYP1A2 in human liver microsomes. In kind it is ADME, Microsome.

The target of series [12] is Cytochrome P450 2D6 (Homo sapiens, UniProt P10635). As to the kind of experiment: Inhibition of CYP2D6 in human liver microsomes. In kind it is ADME, Microsome.
Series [13] can be described thus: Half life in human liver microsomes. The series is classed as ADME, Microsome.
Series [14] deals with SH-SY5Y. Put plainly: Induction of CYP26A1 mRNA expression in human SH-SY5Y cells at 1 uM after 72 hrs by RT-PCR analysis. In kind it is functional, cell-based. The gist of the method:
as §1

Calls of active or inactive are those of the source. The calls are words filed in the database; no cut-off is given here. A value given as a limit tells only on which side of the number the result lay.

CYP2C9, sequence (P11712 whole entry): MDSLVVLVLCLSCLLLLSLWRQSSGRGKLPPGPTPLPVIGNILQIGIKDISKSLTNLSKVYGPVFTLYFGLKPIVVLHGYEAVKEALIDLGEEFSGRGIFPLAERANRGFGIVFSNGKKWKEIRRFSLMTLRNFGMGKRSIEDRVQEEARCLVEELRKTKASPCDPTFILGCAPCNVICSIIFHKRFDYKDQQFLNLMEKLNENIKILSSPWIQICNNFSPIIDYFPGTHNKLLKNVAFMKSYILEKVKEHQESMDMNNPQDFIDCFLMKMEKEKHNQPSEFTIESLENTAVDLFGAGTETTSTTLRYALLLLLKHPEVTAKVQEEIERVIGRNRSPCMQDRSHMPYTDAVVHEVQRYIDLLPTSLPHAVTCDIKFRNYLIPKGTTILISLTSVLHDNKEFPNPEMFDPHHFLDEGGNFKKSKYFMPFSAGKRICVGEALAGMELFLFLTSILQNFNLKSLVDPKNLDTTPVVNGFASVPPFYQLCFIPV
CYP2D6, sequence (P10635 whole entry): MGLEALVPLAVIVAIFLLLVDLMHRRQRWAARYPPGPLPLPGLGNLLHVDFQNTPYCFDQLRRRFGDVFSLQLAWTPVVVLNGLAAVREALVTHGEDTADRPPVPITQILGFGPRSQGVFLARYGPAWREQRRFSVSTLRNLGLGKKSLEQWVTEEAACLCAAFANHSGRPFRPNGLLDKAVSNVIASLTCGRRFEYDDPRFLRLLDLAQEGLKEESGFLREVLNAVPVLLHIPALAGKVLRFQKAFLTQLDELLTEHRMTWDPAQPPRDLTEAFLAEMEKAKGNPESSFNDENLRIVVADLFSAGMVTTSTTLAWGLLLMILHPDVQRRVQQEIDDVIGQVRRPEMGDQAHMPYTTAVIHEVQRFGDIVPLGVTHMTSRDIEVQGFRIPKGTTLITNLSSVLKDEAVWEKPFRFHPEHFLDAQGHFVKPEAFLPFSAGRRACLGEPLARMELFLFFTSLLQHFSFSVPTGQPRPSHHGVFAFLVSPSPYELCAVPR
CYP2C19, sequence (P33261 whole entry): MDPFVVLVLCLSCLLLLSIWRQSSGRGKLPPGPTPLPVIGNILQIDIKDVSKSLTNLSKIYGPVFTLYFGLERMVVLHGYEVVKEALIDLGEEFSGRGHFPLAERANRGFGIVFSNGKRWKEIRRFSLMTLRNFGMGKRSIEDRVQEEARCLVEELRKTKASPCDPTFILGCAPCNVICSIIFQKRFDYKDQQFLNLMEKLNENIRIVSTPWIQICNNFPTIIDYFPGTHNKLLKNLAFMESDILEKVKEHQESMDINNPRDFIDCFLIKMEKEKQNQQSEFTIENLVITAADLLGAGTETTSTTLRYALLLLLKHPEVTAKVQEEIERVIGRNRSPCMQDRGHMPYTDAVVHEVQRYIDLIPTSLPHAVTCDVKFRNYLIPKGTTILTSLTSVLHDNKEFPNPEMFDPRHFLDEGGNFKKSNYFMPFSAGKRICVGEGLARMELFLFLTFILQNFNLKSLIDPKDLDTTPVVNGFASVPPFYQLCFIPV
CYP3A4, sequence (P08684 whole entry): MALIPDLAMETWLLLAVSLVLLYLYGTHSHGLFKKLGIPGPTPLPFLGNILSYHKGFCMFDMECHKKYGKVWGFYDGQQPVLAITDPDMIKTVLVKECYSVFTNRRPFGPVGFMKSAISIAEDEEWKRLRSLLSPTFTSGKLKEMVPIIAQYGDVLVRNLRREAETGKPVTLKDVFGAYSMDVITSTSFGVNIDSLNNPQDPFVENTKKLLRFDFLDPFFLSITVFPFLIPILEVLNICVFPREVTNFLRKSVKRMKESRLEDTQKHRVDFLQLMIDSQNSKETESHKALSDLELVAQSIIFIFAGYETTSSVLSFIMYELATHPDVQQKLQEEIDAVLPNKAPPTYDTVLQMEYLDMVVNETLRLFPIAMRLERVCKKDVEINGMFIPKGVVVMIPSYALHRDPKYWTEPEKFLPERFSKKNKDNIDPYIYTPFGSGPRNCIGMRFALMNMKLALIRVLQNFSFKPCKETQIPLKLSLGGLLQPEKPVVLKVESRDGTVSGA
Cytochrome P450 2C9, sequence (P11712 whole entry): as the sequence (P11712 whole entry) above
Cytochrome P450 2D6, sequence (P10635 whole entry): as the sequence (P10635 whole entry) above

What is called inhibition is the share of the control response that was lost under treatment. In general, IC50 refers to the concentration that gives 50% inhibition. High values mean lower potency, low ones higher potency. Take `COC(=O)C(C)(C)C(c1ccc(Nc2nc3ccccc3o2)cc1)n1ccnc1` (stereo not drawn): the inhibition at 0.4 µM in [1] came out at 45%; in series [2], 31%; in series [3], 13%; in series [4] it was 55%; in series [7], 84%. This molecule registered an IC50 in [5] of 10 nM. Besides, in [6], the result was Active.

Take `COC(=O)C(C)(C)C(c1ccc(Nc2nc3ccccc3s2)cc1)n1ccnc1` (stereo not drawn): the inhibition at 0.4 µM in series [1] was determined as 87%; in series [2], 38%; in [3] it was 91%; in series [4], 11%; in [7], 46%. In series [5], the IC50 turned out to be 100 nM.

In series [5], `CCOc1ccc2ccccc2c1Nc1ccc(C(n2ccnc2)C(C)(C)C(=O)OC)cc1` (stereo not drawn) gave a half-inhibitory concentration (IC50) of 125 nM.

Regarding `COC(=O)[C@@H](C)[C@H](c1ccc(Nc2ccc3ccccc3c2)cc1)n1ccnc1` (relative stereo), half-maximal inhibition in series [5] (IC50) required 140 nM.

For `COC(=O)[C@H](C)[C@H](c1ccc(Nc2ccc3ccccc3c2)cc1)n1ccnc1` (relative stereo), the midpoint of inhibition in series [5], the IC50, lay at 50 nM. For the same molecule, the outcome in series [6] was Active.

In general, half-life refers to how long it takes for the measured level to halve. Take `COC(=O)C(C)(C)C(c1ccc(Nc2ccc3ccccc3c2)cc1)n1ccnc1` (stereo not drawn): the half-maximal inhibitory concentration (IC50) in [8] turned out to be 1500 nM; in [11], 1200 nM; in [12] it was 600 nM; in series [5], 3 nM. The inhibition at 0.4 µM in [1] worked out at 41%; in series [2], 21%; in series [3] it was 11%; in series [4] it was 25%; in series [7], 60%. The Activity entry in series [9] and in [10] was “Non-toxic” each time. In series [6], the “fold change (FC)” value turned out to be 5.8. Moreover, in [13], the half-life was 5 h.

On to `COC(=O)C(C)(C)C(c1ccc(Nc2ccccc2)cc1)n1ccnc1` (stereo not drawn), for which, in series [5], the IC50 was 10 nM. In series [6], the result was Active.

In turn, `COC(=O)C(C)(C)C(c1ccc(Oc2ccc3ccccc3c2)cc1)n1ccnc1` (stereo not drawn) showed an IC50 in series [5] of over 1000 nM.

Turning to `COC(=O)C(C)(C)C(c1ccc(Nc2cccc3ccccc23)cc1)n1ccnc1` (stereo not drawn), the inhibition at 0.4 µM was 48% in series [1]; 15% in series [2]; 49% in series [3]; 53% in series [4]; 75% in series [7]. Inhibition in series [5] was half-maximal at 6 nM (IC50). Also, in [6], the result was Active.

On to `COC(=O)C(C)(C)C(c1ccc(Cc2ccc3ccccc3c2)cc1)n1ccnc1` (stereo not drawn), for which the IC50 in series [5] is over 1000 nM.

As for `COC(=O)[C@@H](C)[C@H](c1ccc(Nc2ccccc2)cc1)n1ccnc1` (relative stereo), the 50% inhibitory concentration (IC50) in series [5] came to 40 nM. The outcome in series [6] was Active.

`COC(=O)C(C)(C)C(c1ccc(Nc2ccc3cc(OC)ccc3c2)cc1)n1ccnc1` (stereo not drawn) registered an IC50 in series [5] of 8 nM.

Turning to `COC(=O)C(C)(C)C(c1ccc(Nc2ccc3c(c2)OCO3)cc1)n1ccnc1` (stereo not drawn), the IC50 in series [5] came to 8 nM. Further, the result in [6] was Active.

`COC(=O)C(C)(C)C(c1ccc(Nc2ccc3cc(O)ccc3c2)cc1)n1ccnc1` (stereo not drawn) displayed a concentration for half-maximal inhibition (IC50) in series [5] of 3 nM. Besides, the outcome in [6] was Active.

With `C[C@H]([C@@H](c1ccc(Nc2nc3ccccc3s2)cc1)n1ccnc1)N(C)C`, the IC50 in series [8] is 5900 nM; in series [11] it was 8300 nM; in series [12], 3900 nM; in series [5], 10 nM. Further, in series [14], the outcome was inactive. Besides, the “fold change (FC)” value in series [6] was 4.7.

Molecule `COC(=O)[C@H](C)[C@H](c1ccc(Nc2ccccc2)cc1)n1ccnc1` (relative stereo) displayed an IC50 in series [5] of 26 nM.

`COC(=O)C(C)(C)C(c1ccc(Nc2ccc(-c3ccccc3)cc2)cc1)n1ccnc1` (stereo not drawn): the half-inhibitory concentration (IC50) in [5] came out at 250 nM.

For the molecule `Clc1cccc(C(c2ccc3[nH]cnc3c2)n2ccnc2)c1` (stereo not drawn) [LIAROZOLE], the outcome in series [14] was inactive. The “fold change (FC)” value in [6] is recorded as 2.3.

The values are drawn from ChEMBL document CHEMBL1764976, “Small molecule inhibitors of retinoic acid 4-hydroxylase (CYP26): synthesis and biological evaluation of imidazole methyl 3-(4-(aryl-2-ylamino)phenyl)propanoates” (J Med Chem, 2011).
